MBD2 inh = blocks human MBD2 binding to methylated DNA; AID 686964; inhibition, % at 4.4 µM; TR-FRET, MBD2 binding to methylated oligonucleotide; 370,000 compounds, 0.31% hits; Q9UBB5; in the data active = inhibition above about 13%
TDP2 absorb = TDP2 (human) inhibition, absorbance primary screen | recombinant TDP2, T5PNP hydrolysis, p-nitrophenol absorbance 415 nm | inhibition, % at 12.8 µM | 370,000 compounds, 0.34% hits | AID 720702;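 active = inhibition above the mean of all tested compounds plus 3 SD, set per campaign, cut at about 25% in these data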;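 note: 0% = DMSO with enzyme and 100% = buffer with substrate but no TDP2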
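Material: recombinant human TDP2; quantity: TDP2 enzyme at 120 nM final; medium: Tris-HCl pH 7.5 with MgCl2; compound: single concentration, 12.8 µM nominal, with 1% DMSO; incubation: 2 h enzyme incubation at 37 °C; signal: epi absorbance; measure: percent inhibition; benchmarks: high control without enzyme, low control DMSO plus TDP2; repeats: singlicate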
LEDGF integ inh = blocks HIV-1 LEDGF/p75-dependent DNA integration; TR-FRET IN-LEDGF/p75 DNA integration, Eu/Cy5; inhibition, % at 3.7 µM; 370,000 compounds, 0.64% hits;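 active = inhibition above the screen-wide mean plus 3 SD, cut at about 13% in these data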;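 note: signal is the Cy5 over europium emission ratio at 671 and 618 nm; 0% = plate median of compound wells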
UHRF1 MBD2 ctr = UHRF1 methyl-DNA binding inhibition | UHRF1 binding to methylated oligo, TR-FRET | AID 687016 | 370,000 compounds, 0.75% hits | inhibition, % at 4.4 µM; in the data active = inhibition above about 21%;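 note: UHRF1 SRA domain binding a hemimethylated CpG hairpin DNA probe; 0% = median of test compound wells and 100% = reference inhibitor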
Rin1-Abl PPI inh = human Rin1-Abl interaction inhibition; TR-FRET Rin1/Abl binding, biochemical; 360,000 compounds, 0.4% hits; inhibition, % at 7.35 µM; P00519+Q13671; in the data active = inhibition above about 5%, passing the limit was not always enough
Target sequence (P00519 whole entry, looked up): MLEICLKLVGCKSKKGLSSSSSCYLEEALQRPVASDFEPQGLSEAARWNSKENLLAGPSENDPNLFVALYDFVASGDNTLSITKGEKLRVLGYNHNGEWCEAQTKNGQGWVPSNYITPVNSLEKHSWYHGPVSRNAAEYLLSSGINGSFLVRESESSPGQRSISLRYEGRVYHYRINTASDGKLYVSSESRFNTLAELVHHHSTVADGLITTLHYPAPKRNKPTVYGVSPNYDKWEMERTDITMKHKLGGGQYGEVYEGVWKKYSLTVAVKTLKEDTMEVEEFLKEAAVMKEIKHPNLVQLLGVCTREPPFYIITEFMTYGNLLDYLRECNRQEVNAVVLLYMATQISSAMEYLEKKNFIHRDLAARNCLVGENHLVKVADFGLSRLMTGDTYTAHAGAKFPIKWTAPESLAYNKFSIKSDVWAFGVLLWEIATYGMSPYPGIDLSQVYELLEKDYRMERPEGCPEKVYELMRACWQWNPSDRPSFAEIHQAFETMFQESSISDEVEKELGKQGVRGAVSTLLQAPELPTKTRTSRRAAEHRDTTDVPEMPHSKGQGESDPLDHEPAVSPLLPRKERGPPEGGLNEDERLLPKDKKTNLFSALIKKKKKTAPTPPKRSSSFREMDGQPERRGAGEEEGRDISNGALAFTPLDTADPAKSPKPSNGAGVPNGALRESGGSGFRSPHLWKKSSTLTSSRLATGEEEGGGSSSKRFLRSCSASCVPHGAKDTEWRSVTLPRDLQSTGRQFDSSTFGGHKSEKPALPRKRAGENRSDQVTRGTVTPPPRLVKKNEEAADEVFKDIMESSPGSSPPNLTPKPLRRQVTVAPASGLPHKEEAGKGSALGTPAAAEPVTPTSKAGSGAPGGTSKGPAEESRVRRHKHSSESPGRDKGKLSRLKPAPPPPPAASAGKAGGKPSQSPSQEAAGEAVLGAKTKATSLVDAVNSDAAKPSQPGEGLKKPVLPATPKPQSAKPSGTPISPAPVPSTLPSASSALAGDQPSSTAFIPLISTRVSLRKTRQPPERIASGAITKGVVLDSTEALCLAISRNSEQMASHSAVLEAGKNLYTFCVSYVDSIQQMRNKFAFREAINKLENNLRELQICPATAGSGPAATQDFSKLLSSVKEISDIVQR
Target sequence (Q13671 whole entry, looked up): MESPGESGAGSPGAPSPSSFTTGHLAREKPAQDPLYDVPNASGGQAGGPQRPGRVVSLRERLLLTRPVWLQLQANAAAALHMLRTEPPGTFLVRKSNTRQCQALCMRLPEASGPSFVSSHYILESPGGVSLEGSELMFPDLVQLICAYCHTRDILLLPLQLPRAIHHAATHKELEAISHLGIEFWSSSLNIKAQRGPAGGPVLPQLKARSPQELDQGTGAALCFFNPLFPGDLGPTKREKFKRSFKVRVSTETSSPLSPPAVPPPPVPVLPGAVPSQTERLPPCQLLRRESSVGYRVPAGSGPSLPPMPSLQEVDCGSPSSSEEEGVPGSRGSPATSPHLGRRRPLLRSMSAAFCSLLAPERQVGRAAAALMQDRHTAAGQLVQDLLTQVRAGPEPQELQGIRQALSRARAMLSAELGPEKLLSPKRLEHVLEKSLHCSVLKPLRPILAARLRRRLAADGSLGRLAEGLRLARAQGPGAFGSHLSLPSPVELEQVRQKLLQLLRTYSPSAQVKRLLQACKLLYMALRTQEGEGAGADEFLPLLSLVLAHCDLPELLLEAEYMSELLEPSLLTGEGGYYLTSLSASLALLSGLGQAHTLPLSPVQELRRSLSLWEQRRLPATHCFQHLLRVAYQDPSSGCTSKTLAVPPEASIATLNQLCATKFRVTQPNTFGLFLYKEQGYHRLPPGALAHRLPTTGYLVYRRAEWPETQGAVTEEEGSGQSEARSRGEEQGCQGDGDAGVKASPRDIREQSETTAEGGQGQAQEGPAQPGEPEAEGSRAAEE
Starred values were filed as active, the others as inactive; · = no result given. Compounds with a hit are over-represented: about 1.9% of the library has one in this group of screens.

SMILES	MBD2 inh	TDP2 absorb	LEDGF integ inh	UHRF1 MBD2 ctr	Rin1-Abl PPI inh
Cc1cc(C)c(N=Cc2c(O)n(-c3nccs3)c(=O)c3ccccc23)c(C)c1	5.6	8.2	-0.2	27.3*	1.1
CC1CCCC(C)N1C(=O)c1cc2ncc(CCCl)cn2n1 (configuration not stated)	-3.1	6.6	-3.7	50.8*	1.8
CCC1CCCCN1CCCNC(=O)c1cn(C)c2ccc(S(=O)(=O)N(C)C3CCCCC3)cc2c1=O (configuration not stated)	5.6	-12.2	6.3	22.6*	0.3
O=C(CC1Sc2ccccc2NC1=O)Nc1cccnc1 (configuration not stated)	-3.2	7.6	0.3	-1.3	3.2
COc1ccc(/C=C(\NC(=O)c2ccccc2)C(=O)N2CCCCC2)cc1OC	-2.2	-8.9	6.6	55.6*	-0.9
Cc1nn(C)c(C)c1N1C(=O)c2cccc3c(Br)ccc(c23)C1=O	0.0	4.0	-1.6	21.7*	-9.4
CC(=O)Nc1cc(Cl)c(N=Cc2ccc(O)cc2O)cc1Cl	-7.5	-3.3	24.5*	1.0	0.9
COCCSc1nnc(NC(=O)c2ccc3c(c2)OCO3)s1	-0.1	1.3	-1.8	69.1*	3.7
CCc1nc(SCC(=O)Nc2cc(C)on2)c2c(=O)n(C)c(=O)n(C)c2n1	0.6	13.1	-1.5	-1.4	-1.2
Cc1cccc(C)c1N=Cc1c(O)n(-c2nccs2)c(=O)c2ccccc12	·	·	·	·	-1.9
CC(C)C[C@@H](COCc1ccc([N+](=O)[O-])cc1)N1CCN(C(=O)c2ccc(C(F)(F)F)cc2)CCC1=O	5.0	-2.5	-1.8	21.5*	·
C=CCNC(=S)Nc1nc2c(cc1C(=O)OCC)COC(C)(C)C2	-1.5	7.6	-0.3	-1.4	-3.9
O=C(/C=C/c1cccc(Br)c1)N1CCN(c2cccc(C(F)(F)F)c2)CC1	9.2	-1.6	3.2	23.9*	2.2
COC(=O)c1cc(Br)c(=O)n(-c2ccccn2)c1	-5.6	0.9	1.4	37.2*	-1.3
O=C1C=C(c2ccc(O)cc2)C[C@@H](c2ccc3c(c2)OCO3)C1	5.5	0.1	3.4	16.9	3.7
C=CCN(CC#Cc1cccnc1)Cc1ccc(OC)cc1OC	-0.3	10.3	-0.6	-1.1	·
Cc1cc(C)nc(SCC(=O)Nc2ncc(C(F)(F)F)cc2Cl)n1	0.8	-4.6	-0.7	1.4	2.4
COc1ccc(OCc2nn3c(-c4ccco4)nnc3s2)cc1	-6.0	-6.6	0.5	-1.3	-1.8
COc1ccc(C=NOCC(=O)OCC(=O)Nc2ccc(OC)cc2)cc1	-1.7	2.4	-2.7	28.7*	-0.3
Cc1cc(NC(=O)CCC(=O)N(CC(=O)NCC2CCCO2)c2cccc(F)c2)no1 (configuration not stated)	-5.6	-8.0	40.8*	0.1	1.7
CCOC(=O)c1sc2nc(C)nc(NCc3ccccc3OC)c2c1C	1.7	8.8	4.0	5.1	-2.0
CCOc1ccc2nc(N3C(=O)C(O)=C(C(=O)c4ccco4)C3c3ccco3)sc2c1 (configuration not stated)	-3.8	-20.7	17.9*	6.7	0.0
O=S1(=O)c2ccc(Br)cc2OC[C@@H](Cc2ccccc2)N1Cc1cn(Cc2ccccc2)nn1	2.4	-0.6	-3.5	0.2	·
Cc1ccc2cc(CN(C)S(C)(=O)=O)c(=O)[nH]c2c1	-2.3	-18.8	4.3	35.2*	-1.4
O=C(CSc1nnc(-c2ccco2)n1-c1ccc(Cl)cc1)Nc1ccc(S(=O)(=O)Nc2nccs2)cc1	0.0	-1.8	3.0	1.9	·
SMILES	MBD2 inh	TDP2 absorb	LEDGF integ inh	UHRF1 MBD2 ctr	Rin1-Abl PPI inh
CCOC(=O)COc1ccc(S(=O)(=O)N2CCN(c3ccc(OC)cc3)CC2)cc1	7.5	-3.9	-0.3	36.7*	6.5
CC(C)c1cc(C(C)C)c(S(=O)(=O)N2CCCC(C(=O)NCc3cccs3)C2)c(C(C)C)c1 (configuration not stated)	-1.9	-9.8	-6.4	-1.2	·
COc1cccc2cc(-c3nnc(-c4ccccc4)o3)c(=O)oc12	2.0	-3.0	1.5	21.2*	0.1
CCSc1nnc(CNc2ccc(C)cc2)n1C	10.6	-10.1	-0.4	23.6*	2.7
CCCN1CCCc2cc(CN)ccc21	3.4	65.5*	35.3*	12.4	0.7
O=C(Cc1ccsc1)NCC(c1ccco1)N1CCCCC1 (configuration not stated)	-5.6	-9.0	-0.3	25.1*	-1.4
O=C(CNS(=O)(=O)c1ccccc1)N1CCN(c2ncccn2)CC1	5.4	4.1	-3.7	2.5	·
CCC(NC(=O)CN1CCN(c2cccc(OC)c2)CC1)c1ccccc1 (configuration not stated)	1.1	6.5	-3.6	-0.7	·
Oc1ccc2ccccc2c1CN1CCOCC1	4.2	-3.1	-4.4	5.9	-0.8
COC(=O)[C@]12C[C@H](CC(=O)NCc3ccc(C)o3)C(=O)N(Cc3ccco3)C1=C[C@H](COCc1ccccc1)O[C@@H]2C	-4.5	-18.9	6.1	3.8	·
COc1cc2c(cc1OC)C(c1ccccc1)NC(C)(C)C2 (configuration not stated)	-1.1	9.9	-4.6	45.7*	5.1
Cc1cc(NC(=O)CSc2nc(CC(C)(C)C)nc3c2c(=O)n(C)c(=O)n3C)no1	2.9	-1.6	2.1	21.7*	0.0
CC1(C)NC(=O)N(CCOCCOc2ccccc2-c2ccccc2)C1=O	0.7	12.6	-1.5	27.8*	-0.5
COC(=O)[C@]12C[C@H](CC(=O)NCc3ccccc3)C(=O)N(CCC3=CCCCC3)C1=C[C@H](C1CCCC1)O[C@@H]2C	0.5	-9.9	3.3	0.7	·
Cn1c(C(=O)Nc2ccc3c(c2)OCO3)cc2c(=O)n(C)c3ccccc3c21	1.3	1.5	-2.2	3.6	-3.1
CC1(C)CC(CC(=O)NC(=S)Nc2ccc([N+](=O)[O-])cc2)C(=O)O1 (configuration not stated)	-1.1	8.6	1.8	6.6	-2.4
c1ccc(Cn2ccc3ccc(-c4ccc5ccn(Cc6ccc7ccccc7c6)c5c4)cc32)cc1	-2.2	-1.2	5.7	-2.2	·
CCCCCCCCNS(=O)(=O)CCNCc1ccccc1	1.3	0.0	-3.2	22.5*	-0.3
COc1ccccc1C(=O)NC1CCCCN(Cc2cccc(Cl)c2)C1=O (configuration not stated)	0.7	1.7	-1.6	-2.9	·
COc1cc(OC)c2ccc(=O)oc2c1C(CCN1CCOCC1)c1ccc2c(c1)OCO2 (configuration not stated)	4.3	-2.5	0.6	25.8*	-1.0
CC1(C(=O)NCc2ccccc2)Cc2c(-c3ccccc3)ccnc2O1 (configuration not stated)	0.9	-2.3	1.9	66.1*	-0.8
CN1C(=O)c2cc(NC(=O)Nc3ccc(F)c(F)c3)ccc2OC[C@H]2O[C@@H](CC(=O)O)CC[C@H]21	0.9	0.2	-1.6	-1.1	·
O=C(c1cn2ccccc2n1)N1CCCC(Nc2ccc(F)c(F)c2)C1 (configuration not stated)	0.8	-7.3	-4.9	22.9*	3.6
